Source: ChEMBL document CHEMBL1821687, “Discovery, synthesis, and biological evaluation of novel SMN protein modulators” (J Med Chem, 2011)
pIC50: −log10 of the molar value. Activity calls are given as the source filed them. The rule behind the calls is not given here.

How the values were obtained:
[1] = biological target: Survival motor neuron protein (Homo sapiens) (UniProt Q16637); experiment: Activation of SMN expressed in HEK293 cells assessed as concentration required to reach 50% of maximum luciferase signal by SMN2-promotor driven luciferase reporter gene assay; type: cell-based
Survival motor neuron protein (Homo sapiens), sequence (Q16637 whole entry): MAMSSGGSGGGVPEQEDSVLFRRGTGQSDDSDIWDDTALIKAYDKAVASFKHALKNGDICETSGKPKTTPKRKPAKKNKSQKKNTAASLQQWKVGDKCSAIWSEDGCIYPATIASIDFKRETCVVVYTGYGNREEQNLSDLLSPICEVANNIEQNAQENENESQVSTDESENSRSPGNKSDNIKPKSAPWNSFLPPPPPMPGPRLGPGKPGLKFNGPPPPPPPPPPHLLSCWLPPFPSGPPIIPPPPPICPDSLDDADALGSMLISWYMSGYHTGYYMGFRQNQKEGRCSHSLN
How it was run: (§1)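 HEK-293 cells stably carrying the SMN2 reporter construct, kept in DMEM with 10% FCS, glutamax, pyruvate, pen/strep and 200 µg/mL hygromycin, and assayed without hygromycin. 2,000 cells/well were plated and adhered overnight at 37 °C, 5% CO2. Compounds were added as a 7-point titration, 50 µM to 25 nM final, in 0.46% DMSO, for 30–36 h. OneGlo luminescence was normalized to 4.5 mM sodium butyrate (100%) and DMSO (0%).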

[2] = biological target: Survival motor neuron protein (Homo sapiens) (UniProt Q16637); experiment: Activation of SMN expressed in HEK293 cells assessed as rate of induction by SMN2-promotor driven luciferase reporter gene assay relative to basal level; type: cell-based; design: concentration or dose not given beside the values; how it was run: as §1
Caco-2 [3] = experiment: Apparent permeability from apical side to basolateral side of human Caco2 cells at 10 uM; type: ADME, cell-based; settings: caco-2, 10 µM
Caco-2 [4] = experiment: Apparent permeability from basolateral side to apical side of human Caco2 cells at 10 uM; type: ADME, cell-based; settings: caco-2, 10 µM
[5] = biological target: T1, Luciferin 4-monooxygenase (Luciola lateralis, UniProt Q01158); experiment: Inhibition of fire fly luciferase; design: species or system Aquatica lateralis; settings: read-out: IC50
T1 sequence (Q01158 whole entry): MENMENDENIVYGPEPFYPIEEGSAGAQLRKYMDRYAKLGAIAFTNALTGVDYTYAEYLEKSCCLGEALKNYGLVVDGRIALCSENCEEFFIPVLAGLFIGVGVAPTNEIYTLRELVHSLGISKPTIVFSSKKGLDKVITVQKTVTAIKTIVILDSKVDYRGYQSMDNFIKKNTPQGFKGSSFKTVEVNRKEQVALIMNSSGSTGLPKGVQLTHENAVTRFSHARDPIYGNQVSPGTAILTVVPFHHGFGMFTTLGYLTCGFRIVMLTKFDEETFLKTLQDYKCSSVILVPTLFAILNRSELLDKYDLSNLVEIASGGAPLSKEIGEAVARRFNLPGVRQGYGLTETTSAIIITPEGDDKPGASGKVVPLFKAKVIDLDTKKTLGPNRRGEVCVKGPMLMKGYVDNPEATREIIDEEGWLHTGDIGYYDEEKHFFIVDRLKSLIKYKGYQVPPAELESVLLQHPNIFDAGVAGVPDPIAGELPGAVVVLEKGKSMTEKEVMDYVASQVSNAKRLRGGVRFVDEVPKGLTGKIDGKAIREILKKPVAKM

Liver = experiment: Half-life in mouse liver microsome at 1 uM; type: ADME; settings: microsomes
[6] = biological target: Survival motor neuron protein (Homo sapiens) (UniProt Q16637); experiment: Activation of SMN in human fibroblast cells obtained from type 1 SMA patients assessed as protein punctuate bodies per 100 nuclei at 37 to 3000 nM; type: cell-based
How it was run: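 Type I SMA patient fibroblasts (3813 line) were treated with 37–3000 nM compound for 3 days. Gems were then counted per 100 nuclei.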

Compound	Activity [1]	Activity [2]	Papp (Caco-2 [3])	Papp (Caco-2 [4])	pIC50 [5]	t1/2 (Liver)	Activity [6]
NC(=O)C1CCN(c2nc(-c3cccc(Cl)c3)cs2)CC1	12.2 µM	53%	–	–	–	–	–
NC(=O)C1CCN(c2nccc(-c3ccc4c(c3)OCCCO4)n2)CC1	1.54 µM	234%	–	–	–	–	–
CN(C)c1cccc(-c2cnc(N3CCC(c4ncc[nH]4)CC3)s2)c1	7.72 µM	188%	–	–	–	–	–
CSc1ccc(-c2cnc(N3CCC(C(N)=O)CC3)s2)cc1	0.031 µM	576%	16 nm/s	2 nm/s	4.40	2 min	–
CNC(=O)C1CCN(c2nc(-c3ccc(Br)cc3)cs2)CC1	7.72 µM	101%	–	–	–	–	–
COc1ccc(-c2csc(N3CCC(C(N)=O)CC3)n2)cc1	7.72 µM	209%	–	–	–	–	–
NC(=O)C1CCN(c2nccc(-c3ccc4c(c3)OCCO4)n2)CC1	1.22 µM	364%	–	–	–	–	–
CC(C)COc1ccc(-c2csc(N3CCC(C(N)=O)CC3)n2)cc1	3.07 µM	54%	–	–	–	–	–
Cc1ccc(-c2nnc(N3CCC(C(N)=O)CC3)s2)cc1	0.244 µM	54%	–	–	–	–	–
NC(=O)C1CCN(c2ncc(-c3ccc4c(c3)OCCCO4)s2)CC1	0.038 µM	370%	131 nm/s	99 nm/s	5.49	30 min	inactive
CC(=O)N1CCN(c2nc(-c3ccc(Br)cc3)cs2)CC1	3.07 µM	234%	–	–	–	–	–
NC(=O)C1CCN(c2nc(-c3ccc(F)cc3)cs2)CC1	3.87 µM	288%	–	–	–	–	–
O=C(C1CCN(c2nc(-c3ccc(Br)cc3)cs2)CC1)N1CCOCC1	30.8 µM	77%	–	–	–	–	–
NC(=O)C1CCN(c2nc(-c3ccc4occc(=O)c4c3)cs2)CC1	15.4 µM	589%	–	–	–	–	–
